# Screening results from PubChem BioAssay.
# In the library only some 1.9% were active in any assay of this set; here they are far more common.
# SUMO1 PPI mod: modulators of human SUMO1-mediated protein-protein interactions. SUMO1 binding to a labelled peptide, TR-FRET, 1 h. inhibition, % at 20 µM. 0.33% of 360,000 active. P63165; in the data active = inhibition above about 37%
# Target sequence (P63165 whole entry, looked up): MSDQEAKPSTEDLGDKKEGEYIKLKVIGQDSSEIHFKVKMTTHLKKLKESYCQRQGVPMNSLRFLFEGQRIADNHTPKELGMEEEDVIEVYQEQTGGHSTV
# Scp-1 inhibitor: blocks human Scp-1 phosphatase activity. Q9GZU7. Recombinant Scp1, phosphopeptide, malachite green phosphate absorbance. inhibition, % at 20 µM. 0.88% of 340,000 active. AID 493091;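 active = inhibition above about 50% at 20 µM, limit read from the data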;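 note: plate controls were DMSO wells with enzyme for no effect and wells lacking enzyme for full effect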
#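 Test system: SCP-1 catalytic domain; Buffer or medium: Acidic Tris acetate buffer with magnesium and detergent; Also added: Phosphorylated 17-residue peptide substrate; Compound: single 20 µM dose, 1% DMSO; Schedule: enzyme reaction 45 min at room temperature, colour 5 min, stabilisation 30 min; Signal: Phosphate-binding colour reagent, absorbance read at 630 nm.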
# UBC9 SUMO inh: blocks human SUMOylation mediated by UBC9; HTRF SUMOylation assay, SAE1/SAE2 + UBC9, in vitro; inhibition, % at 35 µM; 0.36% of 290,000 active; in the data active = inhibition above about 50%, passing the limit was not always enough
# Target sequence (P63279 whole entry, looked up): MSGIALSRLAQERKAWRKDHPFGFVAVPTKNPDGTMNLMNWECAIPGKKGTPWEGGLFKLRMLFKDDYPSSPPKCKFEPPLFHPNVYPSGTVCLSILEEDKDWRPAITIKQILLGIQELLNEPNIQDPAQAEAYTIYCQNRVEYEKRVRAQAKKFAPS
# STEP block: inhibitors of human striatal-enriched phosphatase STEP; P54829; recombinant STEP, OMFP fluorogenic substrate, fluorescence; inhibition, % at 20 µM; 0.25% of 360,000 active; AID 588621;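 active = inhibition at 20 µM, scaled per plate between control wells, above about 37%, limit read from the data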;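 note: 0% = DMSO with enzyme and substrate and 100% = substrate only without enzyme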
#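 Material: STEP (striatal-enriched tyrosine phosphatase) enzyme, cell-free; Compound dosing: 20 µM single dose in 1% DMSO; Technique: fluorescence read at 480 nm ex / 540 nm em; Times: reaction 20 min, ambient temperature; Medium: 50 mM Bis-Tris pH 6.0 with 2.5 mM DTT and 0.005% Tween 20; Also added: OMFP at 25 µM.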
# LMPTP block: LMPTP (human) inhibition; P24666; recombinant LMPTP-A, OMFP fluorogenic substrate, fluorescence intensity; inhibition, % at 20 µM; 0.22% of 360,000 active; AID 651560;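 active = compounds that cut the enzyme signal by at least half of the control window in the single-dose screen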;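 note: plate controls were DMSO wells with enzyme plus substrate for no effect and substrate without enzyme for full effect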
# Target sequence (P24666 whole entry, looked up): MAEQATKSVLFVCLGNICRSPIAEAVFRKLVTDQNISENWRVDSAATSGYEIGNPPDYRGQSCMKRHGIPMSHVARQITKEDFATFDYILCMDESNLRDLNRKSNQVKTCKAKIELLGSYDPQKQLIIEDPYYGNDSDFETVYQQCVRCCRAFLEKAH
#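 Assay system: LMPTP-A, protein tyrosine phosphatase of low molecular weight / Medium: pH 6.0 Bis-Tris buffer with DTT and Triton X-100 / Schedule: 50 min enzyme reaction at room temperature, protected from light / Measured by: endpoint fluorescence intensity from OMFP dephosphorylation / Read-out basis: % inhibition relative to no-enzyme and uninhibited control wells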
# DNMT1 inh: blocks human DNA methyltransferase DNMT1. P26358. DNMT1 molecular beacon, Hinp1I cleavage, fluorescence. inhibition (reported as % activation of signal), % at 10 µM. 0.83% of 360,000 active. AID 588458; in the data active = inhibition above about 50%
# DNMT1 interf DR: shows spectral interference in the DNMT1 beacon assay | molecular beacon fluorescence, spectral interference counter-screen | AID 602382 | 200 tested, under 10 active | IC50, µM | shares compounds with DNMT1 inh; call rule not given here
# DNMT1 inh conf: confirmation of human DNMT1 inhibitors; shares compounds with DNMT1 inh; DNMT1 molecular beacon HinP1I cleavage, fluorescence; inhibition, % at 10 µM; 8% of 2,300 active;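 active = average inhibition of at least 30% in the single-concentration confirmation test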
# DNMT1 interf: beacon fluorescence artifact counter-screen; shares compounds with DNMT1 inh; DNMT1 molecular beacon spectral interference counterscreen, fluorescence 485/520; activation (fluorescence interference), % at 10 µM; 1% of 2,300 active; AID 602387;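 active = activation of at least 30% at 10 µM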;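 note: DNMT1 catalytic domain with a HinP1I cleavage step and a FAM/dabcyl DNA beacon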
# Numbers without * were called inactive; nt = no result shown.
SMILES,SUMO1 PPI mod,Scp-1 inhibitor,UBC9 SUMO inh,STEP block,LMPTP block,DNMT1 inh,DNMT1 inh conf,DNMT1 interf,others
O=C(CCNS(=O)(=O)c1ccc(Br)cc1)NCCc1ccc(Cl)cc1,1.5,-9.6,2.8,-0.2,-0.4,-2.0,nt,nt,
CC(=O)Nc1ccc(NC(=O)COc2cccc3ccccc23)cc1,2.4,nt,nt,-1.8,-0.1,6.6,nt,nt,
O=C(c1cccc(C(F)(F)F)c1)N1CCOc2ccccc21,0.4,-3.4,-4.3,0.4,-0.2,53.7*,5.3,6.5,
O=C(CNC(=O)c1ccco1)NCC(=O)OCc1ccc(Cl)cc1Cl,5.6,-7.5,-3.7,0.5,-0.9,65.9*,0.9,5.5,
c1ccc(-c2nn3c(-c4ccco4)nnc3s2)nc1,17.4,4.5,31.2,6.4,1.0,-0.1,nt,nt,
COC1=C(Br)C(=O)c2nc(C)ccc2C1=O,16.4,nt,nt,2.7,3.8,83.3*,40.8*,-7.5,DNMT1 interf DR=>99
Cc1cc(=O)[nH]c(SCC(=O)NCc2ccco2)n1,22.7,67.0*,9.5,4.4,0.0,56.5*,1.1,2.8,
COc1ccc(/C=C/C(=O)OCc2cc(=O)n3c(n2)sc2ccccc23)cc1,-5.4,-2.5,16.8,3.3,3.2,6.1,nt,nt,
CCN(C(=O)COC(=O)CCOc1ccc(C(C)(C)C)cc1)c1c(N)n(Cc2ccccc2)c(=O)[nH]c1=O,1.4,-4.9,nt,-1.9,-1.4,63.4*,-1.1,3.8,
CCN1C(=O)[C@H]2[C@@H](c3ccc(C)cc3)N3C(=O)N(c4ccccc4)C(=O)[C@@]3(C)[C@H]2C1=O,5.9,-5.8,16.9,-2.4,-2.0,7.2,nt,nt,
Oc1ccc(F)c2cccnc12,-1.9,-6.9,17.8,1.3,0.8,68.5*,2.5,2.7,
COc1ccc(-c2ccc3c(=O)cc(-c4ccsc4)oc3c2)cn1,18.8,1.2,nt,-1.8,33.5,53.1*,1.3,2.2,
COc1ccc(C(C)=O)cc1COC(=O)C1CCN(C(=O)c2ccc(Cl)cc2)CC1,7.2,-16.4,nt,-1.2,1.0,-6.0,nt,nt,
COc1ccc(OC)c(-c2cc(C(=O)N/N=C(\C)c3cccnc3)c3ccccc3n2)c1,9.9,-12.7,9.7,3.4,-0.2,-0.9,nt,nt,
CCn1c(CC(=O)Nc2ccccc2)n[nH]c1=S,1.6,-12.1,14.0,-3.9,-3.8,82.1*,6.1,7.2,
S=C(c1ccc(Cl)cc1)N1CCN(Cc2ccccc2)CC1,-1.6,-5.3,-4.3,1.6,1.3,0.4,nt,nt,
CCN1/C(=C/c2sc(-c3ccccc3C)c[n+]2C)Sc2ccccc21,-12.7,12.2,-1.3,1.8,4.1,-1.1,nt,nt,
CCCCN(C)c1c(C)nc2ccc(C(=O)Nc3cc(-c4ccccc4)ccc3OC)cn12,8.2,nt,nt,0.7,9.0,-27.7,nt,nt,
COc1cccc(N=Nc2c(=O)[nH]n3c(=O)c4c([nH]c23)CCC4)c1,-9.9,22.9,-0.2,3.5,12.7,59.8*,-0.8,-4.7,
NC(=O)CC(NC(=O)Cc1ccc(Br)cc1)c1ccc(NCCc2ccc(Cl)cc2)c([N+](=O)[O-])c1 (stereo not drawn),-4.3,-3.6,46.6,3.0,2.7,57.7*,1.9,-1.5,
O=C(O)c1cccc(NC(=S)NC(=O)c2ccc(-c3ccccc3)cc2)c1,0.7,-3.4,32.6,0.4,1.2,-1.6,nt,nt,
Cc1cc(C)c2c(=O)[nH]c(SCC(=O)NCc3ccccc3)nc2n1,-0.3,-8.0,6.7,-3.0,-3.5,-0.1,nt,nt,
Cc1ccc(-n2c(C)cc(C)c(C#N)c2=O)cc1C,-0.7,-2.7,11.1,-1.7,0.2,1.5,nt,nt,
O=C1NN(c2ccccc2)C(=O)/C1=C/c1ccc(Sc2cccc3ccccc23)o1,20.0,0.6,49.9,1.0,2.7,65.8*,68.7*,-2.1,DNMT1 interf DR=>99
CCc1ccc(C(=O)COC(=O)c2cc([N+](=O)[O-])ccc2NCCO)cc1,-16.2,-9.0,0.6,3.2,1.0,90.4*,4.8,7.0,
